# Measurements reported in ChEMBL document CHEMBL4011617, “Ugi Reaction-Derived α-Acyl Aminocarboxamides Bind to Phosphatidylinositol 3-Kinase-Related Kinases, Inhibit HSF1-Dependent Heat Shock Response, and Induce Apoptosis in Multiple Myeloma Cells” (J Med Chem, 2017).
# Activity calls are given as the source filed them. No cut-off for these calls is given here.
# Key:
# [1] = system: INA-6; test: Inhibition of heat shock response in human INA-6 cells assessed as reduction in HSF-1 mediated upregulation of the HSP72 protein expression at 10 uM preincubated for 4 hrs followed by HSP90 inhibitor and HSR inducer NVP-AUY922 addition measured after 4 hrs by Western blot method; type: functional, cell-based
# Summary of the method: (§1)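 INA-6 cells given the dual DNA-PK/mTOR inhibitor NU7441 for 4 h, then co-treated with 10 nM NVP-AUY922 for 4 h more. Protein lysates analysed by Western blot for HSF1, phospho-HSF1, HSP72 and HSP27, with α-tubulin as loading control.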
# [2] = system: INA-6; test: Inhibition of heat shock response in human INA-6 cells assessed as reduction in HSF-1 mediated upregulation of the HSP72 mRNA expression at 10 uM preincubated for 4 hrs followed by HSP90 inhibitor and HSR inducer NVP-AUY922 addition measured after 4 hrs by RT-PCR method; type: functional, cell-based
# Summary of the method: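 Cells pretreated 4 h with NU7441, then 10 nM NVP-AUY922 added for 4 h. Total mRNA isolated; HSF1 and HSP72 levels determined by RT-PCR and normalized to α-tubulin.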
# [3] = system: INA-6; test: Downregulation of NVP-AUY922-induced HSF-1 protein expression in human INA-6 cells at 10 uM preincubated for 4 hrs followed by NVP-AUY922 addition measured after 4 hrs by Western blot method; type: functional, cell-based
# Summary of the method: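 INA-6 cells received the dual DNA-PK/mTOR inhibitor for 4 h, then 10 nM NVP-AUY922 was added for another 4 h. Protein lysates were Western blotted for HSF1, phospho-HSF1, HSP72 and HSP27, with α-tubulin as the loading control.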
# [4] = system: INA-6; test: Downregulation of NVP-AUY922-induced HSF-1 mRNA expression in human INA-6 cells at 10 uM preincubated for 4 hrs followed by NVP-AUY922 addition measured after 4 hrs by RT-PCR method; type: functional, cell-based
# Summary of the method: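 INA-6 myeloma cells were treated with the dual DNA-PK/mTOR inhibitor for 4 h, then co-treated with 10 nM NVP-AUY922 for a further 4 h. Total RNA was isolated and HSF1 and HSP72 mRNA was measured by RT-PCR. Values were normalized to α-tubulin.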
# [5] = molecular target: T1, Heat shock factor protein 1 (Homo sapiens) (UniProt Q00613); test: Inhibition of NVP-AUY922-induced HSF-1 phosphorylation in human INA-6 cells at 10 uM preincubated for 4 hrs followed by NVP-AUY922 addition measured after 4 hrs by Western blot method; type: cell-based; summary of the method: as §1
# T1 sequence (whole entry): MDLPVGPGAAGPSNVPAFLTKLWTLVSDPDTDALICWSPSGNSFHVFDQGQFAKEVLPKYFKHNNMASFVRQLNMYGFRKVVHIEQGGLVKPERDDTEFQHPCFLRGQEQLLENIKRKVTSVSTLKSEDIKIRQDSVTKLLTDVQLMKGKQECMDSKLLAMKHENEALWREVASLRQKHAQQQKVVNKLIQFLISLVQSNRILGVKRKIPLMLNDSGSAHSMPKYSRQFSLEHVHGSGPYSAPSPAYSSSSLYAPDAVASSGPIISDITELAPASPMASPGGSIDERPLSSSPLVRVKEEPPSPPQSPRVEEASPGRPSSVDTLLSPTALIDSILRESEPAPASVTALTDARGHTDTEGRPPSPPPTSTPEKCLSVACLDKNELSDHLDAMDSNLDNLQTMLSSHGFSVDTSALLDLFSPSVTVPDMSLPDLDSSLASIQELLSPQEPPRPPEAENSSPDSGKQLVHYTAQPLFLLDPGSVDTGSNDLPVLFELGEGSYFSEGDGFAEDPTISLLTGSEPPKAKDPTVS
# [6] = system: INA-6; test: Inhibition of heat shock response in human INA-6 cells assessed as reduction in HSF-1 mediated upregulation of the heat shock protein HSP72 at 50 uM preincubated for 4 hrs followed by HSP90 inhibitor and HSR inducer NVP-AUY922 addition measured after 4 hrs by Western blot method; type: functional, cell-based
# Summary of the method: (§2)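 INA-6 myeloma cells pretreated with test compound for 4 h, then co-treated with the HSP90 inhibitor/HSR inducer NVP-AUY922 for a further 4 h. Cells harvested; HSP72, HSP27, HSF1 or phospho-HSF1 probed by Western blot with β-actin as loading control. DMSO-only cells were the negative control; NVP-AUY922-only cells were the positive control.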
# [7] = system: INA-6; test: Inhibition of heat shock response in human INA-6 cells assessed as reduction in HSF-1 mediated upregulation of the heat shock protein HSP72 at 50 uM preincubated for 4 hrs followed by HSP90 inhibitor and HSR inducer NVP-AUY922 addition measured after 4 hrs by ELISA; type: functional, cell-based
# Summary of the method: (§3)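 HSP72 quantified by ELISA in the same protein lysates used for Western blots. INA-6 cells received compound for 4 h, then NVP-AUY922 co-treatment for 4 h more to stimulate HSF1. DMSO-only and NVP-AUY922-only cells served as negative and positive controls.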
# [8] = system: INA-6; test: Inhibition of heat shock response in human INA-6 cells assessed as reduction in HSF-1 mediated upregulation of the heat shock protein HSP27 at 50 uM preincubated for 4 hrs followed by HSP90 inhibitor and HSR inducer NVP-AUY922 addition measured after 4 hrs by Western blot method; type: functional, cell-based; summary of the method: as §2
# [9] = system: INA-6; test: Effect on NVP-AUY922-induced HSF-1 mRNA expression in human INA-6 cells at 50 uM preincubated for 4 hrs followed by NVP-AUY922 addition measured after 4 hrs by RT-PCR method; type: functional, cell-based
# Summary of the method: (§4)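 INA-6 cells exposed to compound for 4 h, then co-treated with 10 nM NVP-AUY922 for another 4 h. Total RNA isolated; HSP27, HSP72 and HSF1 transcripts measured by real-time PCR and normalized to α-tubulin. Means and standard deviations from three independent experiments.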
# [10] = system: INA-6; test: Induction of apoptosis in human INA-6 cells up to 50 uM after 72 hrs by annexin V-FITC/propidium iodide staining-based flow cytometry method; type: functional, cell-based
# Summary of the method: (§5)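 INA-6 cells incubated three days with DMSO or increasing compound concentrations. Viability read by annexin V-FITC/propidium iodide staining and flow cytometry. Double-negative (viable) fractions used to fit dose-response curves from three independent experiments; mean ± SD reported.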
# [11] = system: INA-6; test: Inhibition of heat shock response in human INA-6 cells assessed as reduction in HSF-1 mediated upregulation of the heat shock protein HSP27 at 50 uM preincubated for 4 hrs followed by HSP90 inhibitor and HSR inducer NVP-AUY922 addition measured after 4 hrs by ELISA; type: functional, cell-based
# [12] = system: INA-6; test: Downregulation of NVP-AUY922-induced HSF-1 protein expression in human INA-6 cells at 50 uM preincubated for 4 hrs followed by NVP-AUY922 addition measured after 4 hrs by Western blot method; type: functional, cell-based; summary of the method: as §2
# [13] = molecular target: Heat shock factor protein 1 (Homo sapiens) (UniProt Q00613); test: Inhibition of NVP-AUY922-induced HSF-1 phosphorylation at S326 residue in human INA-6 cells at 50 uM preincubated for 4 hrs followed by NVP-AUY922 addition measured after 4 hrs by Western blot method; type: cell-based; summary of the method: as §2
# [14] = system: INA-6; test: Induction of apoptosis in human INA-6 cells at 6.3 to 8.6 uM after 72 hrs by annexin V-FITC/propidium iodide staining-based flow cytometry method; type: functional, cell-based; summary of the method: as §5
# [15] = system: INA-6; test: Downregulation of NVP-AUY922-induced HSF-1 protein expression in human INA-6 cells at 25 uM preincubated for 4 hrs followed by NVP-AUY922 addition measured after 4 hrs by Western blot method; type: functional, cell-based
# Summary of the method: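 INA-6 cells were pre-treated with compound for 4 h, then co-treated with the HSP90 inhibitor NVP-AUY922 for an additional 4 h. Cells were harvested and blotted for HSP72, HSP27, HSF1 or phospho-HSF1, with β-actin as the loading control. DMSO-only cells served as the negative control and NVP-AUY922-only cells as the positive control.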
# [16] = molecular target: T1, Heat shock factor protein 1 (Homo sapiens); test: Inhibition of NVP-AUY922-induced HSF-1 phosphorylation at S326 residue in human INA-6 cells at 25 uM preincubated for 4 hrs followed by NVP-AUY922 addition measured after 4 hrs by Western blotting method; type: cell-based; summary of the method: as §2
# [17] = system: INA-6; test: Inhibition of heat shock response in human INA-6 cells assessed as reduction in HSF-1 mediated upregulation of the heat shock protein HSP72 at 25 uM preincubated for 4 hrs followed by HSP90 inhibitor and HSR inducer NVP-AUY922 addition measured after 4 hrs by Western blot method; type: functional, cell-based; summary of the method: as §2
# [18] = system: INA-6; test: Inhibition of heat shock response in human INA-6 cells assessed as reduction in HSF-1 mediated upregulation of the heat shock protein HSP72 at 25 uM preincubated for 4 hrs followed by HSP90 inhibitor and HSR inducer NVP-AUY922 addition measured after 4 hrs by ELISA; type: functional, cell-based; summary of the method: as §3
# [19] = system: INA-6; test: Inhibition of heat shock response in human INA-6 cells assessed as reduction in HSF-1 mediated upregulation of the heat shock protein HSP27 at 25 uM preincubated for 4 hrs followed by HSP90 inhibitor and HSR inducer NVP-AUY922 addition measured after 4 hrs by Western blot method; type: functional, cell-based; summary of the method: as §2
# [20] = system: INA-6; test: Effect on NVP-AUY922-induced HSF-1 mRNA expression in human INA-6 cells at 25 uM preincubated for 4 hrs followed by NVP-AUY922 addition measured after 4 hrs by RT-PCR method; type: functional, cell-based; summary of the method: as §4
# [21] = system: INA-6; test: Induction of apoptosis in human INA-6 cells preincubated for 4 hrs followed by NVP-AUY922 addition measured after 68 hrs by annexin V-FITC/propidium iodide staining-based flow cytometry method; type: functional, cell-based
# Summary of the method: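 INA-6 cells received DMSO or test compound for 72 h. At 4 h, DMSO or 10 nM NVP-AUY922 was added for the remaining 68 h. Viable fraction measured by annexin V-FITC/PI flow cytometry and expressed relative to the matching DMSO controls; means ± SD of three independent experiments.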
# [22] = system: INA-6; test: Inhibition of heat shock response in human INA-6 cells assessed as reduction in HSF-1 mediated upregulation of the heat shock protein HSP27 at 25 uM preincubated for 4 hrs followed by HSP90 inhibitor and HSR inducer NVP-AUY922 addition measured after 4 hrs
# [23] = system: INA-6; test: Inhibition of heat shock response in human INA-6 cells assessed as reduction in HSF-1 mediated upregulation of the heat shock protein HSP72 at 12.5 uM preincubated for 4 hrs followed by HSP90 inhibitor and HSR inducer NVP-AUY922 addition measured after 4 hrs by Western blot method; type: functional, cell-based; summary of the method: as §2
# [24] = system: INA-6; test: Inhibition of heat shock response in human INA-6 cells assessed as reduction in HSF-1 mediated upregulation of the heat shock protein HSP72 at 12.5 uM preincubated for 4 hrs followed by HSP90 inhibitor and HSR inducer NVP-AUY922 addition measured after 4 hrs by ELISA; type: functional, cell-based; summary of the method: as §3
# [25] = system: INA-6; test: Inhibition of heat shock response in human INA-6 cells assessed as reduction in HSF-1 mediated upregulation of the heat shock protein HSP27 at 12.5 uM preincubated for 4 hrs followed by HSP90 inhibitor and HSR inducer NVP-AUY922 addition measured after 4 hrs by Western blot method; type: functional, cell-based; summary of the method: as §2
# [26] = system: INA-6; test: Inhibition of heat shock response in human INA-6 cells assessed as reduction in HSF-1 mediated upregulation of the heat shock protein HSP27 at 12.5 uM preincubated for 4 hrs followed by HSP90 inhibitor and HSR inducer NVP-AUY922 addition measured after 4 hrs by ELISA; type: functional, cell-based
# [27] = system: INA-6; test: Effect on NVP-AUY922-induced HSF-1 mRNA expression in human INA-6 cells at 12.5 uM preincubated for 4 hrs followed by NVP-AUY922 addition measured after 4 hrs by RT-PCR method; type: functional, cell-based; summary of the method: as §4
molecule,measurement,setting,value
O=c1cc(N2CCOCC2)oc2c(-c3cccc4c3sc3ccccc34)cccc12,inhibition,[1],Active
same,inhibition,[2],Active
same,Activity,[3],Active
same,Activity,[4],Active
same,inhibition,[5],Active
COc1ccc(/C=C/C(=O)N(Cc2ccc(OC)cc2)C(C(=O)NCc2ccccc2)c2ccccc2Br)cc1 (racemic),heat shock response inhibition (active/not active),[6],inactive
same,HSP72 upregulation inhibition (active/not active),[7],inactive
same,activity call (active/not active) for inhibition of HSP27 upregulation,[8],inactive
same,Activity,[9],inactive
same,Activity,[10],inactive
N-(2-(Benzylamino)-1-(2-bromophenyl)-2-oxoethyl)-N-cyclopropylcinnamamide,heat shock response inhibition (active/not active),[6],Active
same,HSP72 upregulation inhibition (active/not active),[7],Active
same,activity call (active/not active) for inhibition of HSP27 upregulation,[8],Active
same,heat shock response inhibition (active/not active),[11],Active
same,Activity,[12],Active
same,inhibition,[13],Active
NCCOCCOCCNCCOc1ccc(C(C(=O)NCc2ccccc2)N(C(=O)CCc2ccccc2)C2CC2)cc1 (stereo unspecified),Activity,[14],Active
same,Activity,[15],Active
same,inhibition,[16],Active
same,inhibition,[17],Active
same,inhibition,[18],Active
same,inhibition,[19],Active
same,Activity,[20],inactive
same,Activity,[21],Active
same,inhibition,[22],Active
NCCOCCOCCNCCCCOc1ccc(CCC(=O)N(C2CC2)C(C(=O)NCc2ccccc2)c2ccc(Br)cc2)cc1 (racemic),inhibition,[23],inactive
same,inhibition,[24],inactive
same,inhibition,[25],inactive
same,inhibition,[26],inactive
same,Activity,[14],Active
same,Activity,[27],inactive
